Source: publication PMC5071122 (The Pediatric infectious disease journal, 2016)
Like-named read-outs stand apart in the source and are kept apart here. Starred links: 1 amine or outer side, 2 acyl side, 3 side chain; linkers in the order of their positions; H or OH if unused. Positions of bridges follow the written chain, without caps; N, C: chain ends. Non-standard residues stand in square brackets, D forms with d. Residues, ends and D or L forms follow the SMILES beside them. *: point of attachment. hTyr(3S-OH,4S-OH,3'-OSO3H) = N[C@H](C(=O)O)[C@H](O)[C@@H](O)c1ccc(O)c(OS(=O)(=O)O)c1; Orn(4R-OH,5R-OH) = O=C([C@H](C[C@@H](O)[C@@H](O)N[*:3])N[*:1])[*:2]; Pro(3S-OH,4S-Me) = C[C@H]1CN[C@H](C(=O)O)[C@H]1O; X1 = CCCCCOc1ccc(-c2cc(-c3ccc(C(=O)*)cc3)no2)cc1; Gln(3R-OH) = NC(=O)C[C@@H](O)[C@H](N)C(=O)O; Hyp = O=C(O)[C@@H]1C[C@@H](O)CN1

Assays:
[1] = ref 33; cited from earlier work
[2] = Safety: adverse events in infants on ECMO receiving micafungin; type: in vivo
[3] = neonatal trial of 15 mg/kg/day; standard deviation 99; cited from earlier work
[4] = phase III efficacy trial, used as target efficacy exposure; cited from earlier work
[5] = via hepatic transporter proteins; cited from earlier work
[6] = cited from earlier work
[7] = infants and children receiving micafungin; cited from earlier work
[8] = Open-label PK trial of IV micafungin in infants on ECMO; conditions: human, in vivo
[9] = Observed micafungin exposure; type: in vivo, infants; conditions: 4 mg/kg IV every 24h
Method in brief: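 Infants on ECMO, prophylactic arm, given IV test compound 4 mg/kg every 24h for up to 8 days. EDTA arterial plasma sampled around dose 4, from pre-infusion to 22-24h post-infusion, and assayed by HPLC-fluorescence (LLOQ 0.05 mg/L). AUC0-24 was computed from observed data by the linear-up log-down trapezoidal method and compared with the therapeutic target of 75-139 mg*h/L.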

[10] = cited from earlier work; remark: listed apart in the source
[11] = cited from earlier work; remark: listed apart in the source
Candida spp = conditions: ref 6-8; cited from earlier work

## CCCCCOc1ccc(-c2cc(-c3ccc(C(=O)N[C@H]4C[C@@H](O)[C@@H](O)NC(=O)[C@@H]5[C@@H](O)[C@@H](C)CN5C(=O)[C@H]([C@H](O)CC(N)=O)NC(=O)[C@H]([C@H](O)[C@@H](O)c5ccc(O)c(OS(=O)(=O)O)c5)NC(=O)[C@@H]5C[C@@H](O)CN5C(=O)[C@H]([C@@H](C)O)NC4=O)cc3)no2)cc1 [micafungin] (X1-[Orn(4R-OH,5R-OH)]T[Hyp][hTyr(3S-OH,4S-OH,3'-OSO3H)][Gln(3R-OH)][Pro(3S-OH,4S-Me)]; lactam 1-C)
[1]
  logP: −1.5
[2]; 12 infants on ECMO, study period
  Deaths considered related to micafungin: None
[2]; cohort of infants supported by ECMO
  Tolerability: well tolerated
[3]
  Mean (standard deviation) exposure deemed safe: 438 µg·h/mL
[4]
  AUC0-24 range, exposure of adult participants who cleared their fungal infection: 75 to 139 µg·h/mL
[5]
  Excreted primarily unchanged into bile and feces: 71%
[6]; reconstituted, room temperature, exposed to light
  Time reconstituted micafungin is stable: up to 24 hours
[6]; ref 16
  Light sensitivity: light-sensitive
[7]
  Hypokalemia, proportion of infants and children: 2%
  Liver toxicity, proportion of infants and children: 3%
[8]
  Vd: 0.64 L/kg
  clearance: 0.683 mL/min/kg
[9]; after dose 1 and 4, Two/4 infants
  Infants with a hemofilter achieving AUC0-24 within or above the therapeutic target range: 50%
[9]; prophylactic arm, 3/5 infants sampled around dose 4
  Infants within the therapeutic range after dose 4: 60%
[9]; prophylactic arm, 5/11 infants
  Infants achieving the therapeutic exposure target (75-139 mg*h/L) after a single dose: 45%
[10]; ref 14
  Protein bound: > 99%
[10]; ref 33
  Protein bound: > 99%
[11]; ref 15, 25
  V reported in infants not on ECMO: 0.34 to 0.54 L/kg
[11]; ref 19, 24-26
  CL, previously reported values for infants not supported by ECMO: 0.333 to 0.65 mL/min/kg
Candida spp
  Activity against a broad spectrum of Candida spp: fungicidal
  Biofilm penetration: can penetrate biofilms
